Experimental data: ChEMBL document CHEMBL3120138, “Glucocorticoid receptor modulators informed by crystallography lead to a new rationale for receptor selectivity, function, and implications for structure-based design” (J Med Chem, 2014)
Blank lines part the entries; values can stand above or below the compound they belong to. The source made the active and inactive calls. No cut-off for these calls is given here.

Tests used:
Rattus norvegicus [1] = experiment: Antiinflammatory activity in Lewis rat collagen-induced arthritis model assessed as reduction in ankle diameter at 10 mg/kg, po administered for 15 days measured during compound dosing; type: functional, organism-based; design: dose 10 mg/kg
Procedure, shortened: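 Female Lewis rats received collagen injected at the tail base, and disease developed over 14 d. Responding rats (groups of n = 10) were then dosed orally once daily for the next 15 d. Ankle/paw diameter was measured throughout the live phase and summarised as AUC. Hindpaw histology was scored blind from 0 (normal) to 5 (vehicle-level). Statistics used Student's t test vs vehicle, p < 0.01.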

[2] = biological target: T1, Mineralocorticoid receptor (Homo sapiens, UniProt P08235); experiment: Displacement of [3H]-aldosterone from human mineralocorticoid receptor expressed in HEK293 cells; type: cell-based
T1 sequence (P08235 whole entry): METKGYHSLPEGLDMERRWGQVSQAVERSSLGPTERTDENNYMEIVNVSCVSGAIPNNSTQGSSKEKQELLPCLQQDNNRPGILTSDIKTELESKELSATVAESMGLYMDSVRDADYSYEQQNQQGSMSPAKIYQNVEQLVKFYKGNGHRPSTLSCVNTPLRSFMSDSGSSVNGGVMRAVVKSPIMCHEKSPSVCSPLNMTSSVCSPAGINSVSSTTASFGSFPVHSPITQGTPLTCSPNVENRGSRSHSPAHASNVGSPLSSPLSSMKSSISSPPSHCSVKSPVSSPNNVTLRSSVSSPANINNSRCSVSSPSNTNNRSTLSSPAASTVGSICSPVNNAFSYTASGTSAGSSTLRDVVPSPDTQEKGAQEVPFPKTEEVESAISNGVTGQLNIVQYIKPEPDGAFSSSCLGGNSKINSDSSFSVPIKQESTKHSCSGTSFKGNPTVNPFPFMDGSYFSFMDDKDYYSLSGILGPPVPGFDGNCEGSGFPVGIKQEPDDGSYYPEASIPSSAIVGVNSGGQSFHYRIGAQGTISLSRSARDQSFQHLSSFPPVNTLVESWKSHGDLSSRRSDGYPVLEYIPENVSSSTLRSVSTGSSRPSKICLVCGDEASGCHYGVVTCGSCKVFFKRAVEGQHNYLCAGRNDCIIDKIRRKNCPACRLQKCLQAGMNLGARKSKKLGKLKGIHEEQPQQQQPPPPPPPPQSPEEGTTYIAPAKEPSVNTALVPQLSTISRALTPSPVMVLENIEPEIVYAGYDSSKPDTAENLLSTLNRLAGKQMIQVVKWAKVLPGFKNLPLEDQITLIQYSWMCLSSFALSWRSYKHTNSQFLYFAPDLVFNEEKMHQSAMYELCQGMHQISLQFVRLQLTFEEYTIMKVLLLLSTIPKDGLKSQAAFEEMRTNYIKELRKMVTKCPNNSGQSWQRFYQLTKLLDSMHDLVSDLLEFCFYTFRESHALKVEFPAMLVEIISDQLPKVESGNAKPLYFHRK
Procedure, shortened: (§1)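 Competition binding used lysates of HEK293 cells overexpressing the human receptor. The tracer was ³H-aldosterone for MR and ³H-methyltrienolone for PR. Competitor was tested from 0.01 nM to 10 μM. IC50 was converted to Ki by Cheng–Prusoff. Values are means of at least three experiments, each run in triplicate.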

[3] = Antiinflammatory activity in PMA-differentiated human U937 cells assessed as inhibition of LPS-induced TNFalpha production incubated for 60 mins prior to LPS challenge measured after 24 hrs; type: functional, cell-based; details: U-937
Procedure, shortened: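 U-937 cells (100 000/well) were differentiated with 20 nM PMA overnight at 37 °C, then refed with PMA-free medium. Cells were pretreated with compound for 60 min, then stimulated with LPS (stock 400 ng/mL) for 24 h at 37 °C. Secreted TNFα was measured by EIA/RIA. Ten-point half-log dilutions were used, each concentration in triplicate.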

[4] = Antiinflammatory activity in human CCD-39SK cells assessed as inhibition of IL-1beta-induced IL-6 production incubated for 60 mins prior to IL-1beta induction measured after 24 hrs; type: functional, cell-based
Procedure, shortened: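 CCD-39SK fibroblasts (20 000/well) were grown in MEM with 2% charcoal/dextran-treated FBS. Cells were pretreated with compound for 60 min, then stimulated with rhIL-1β (1 ng/mL final) for 24 h at 37 °C. IL-6 in clarified supernatant was measured. […] Ten-point half-log dilutions were used, each in triplicate.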

Rattus norvegicus [5] = experiment: Antiinflammatory activity in po dosed Sprague-Dawley rat assessed as inhibition of carrageenan-induced IL-1beta secretion incubated for 2 hrs prior to carrageenan challenge measured after 5 hrs by ELISA; type: functional
Procedure, shortened: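 Male Sprague-Dawley rats (n = 5/group) were dosed at t = 0, and carrageenan was injected into the rear footpad at 2 h. At 5 h the animals were euthanised and the hindpaws weighed to measure edema. Paw exudate was assayed for IL-1β by ELISA.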

Rattus norvegicus [6] = experiment: Antiinflammatory activity in po dosed Sprague-Dawley rat assessed as inhibition of carrageenan-induced paw edema incubated for 2 hrs prior to carrageenan challenge measured after 5 hrs […]; type: functional
[7] = biological target: T2, Glucocorticoid receptor (Homo sapiens) (UniProt P04150); experiment: Transactivation of human glucocorticoid receptor expressed in HEK293 cells at 10 uM after 24 hrs by luciferase reporter gene assay relative to control; type: cell-based
T2 sequence (whole entry): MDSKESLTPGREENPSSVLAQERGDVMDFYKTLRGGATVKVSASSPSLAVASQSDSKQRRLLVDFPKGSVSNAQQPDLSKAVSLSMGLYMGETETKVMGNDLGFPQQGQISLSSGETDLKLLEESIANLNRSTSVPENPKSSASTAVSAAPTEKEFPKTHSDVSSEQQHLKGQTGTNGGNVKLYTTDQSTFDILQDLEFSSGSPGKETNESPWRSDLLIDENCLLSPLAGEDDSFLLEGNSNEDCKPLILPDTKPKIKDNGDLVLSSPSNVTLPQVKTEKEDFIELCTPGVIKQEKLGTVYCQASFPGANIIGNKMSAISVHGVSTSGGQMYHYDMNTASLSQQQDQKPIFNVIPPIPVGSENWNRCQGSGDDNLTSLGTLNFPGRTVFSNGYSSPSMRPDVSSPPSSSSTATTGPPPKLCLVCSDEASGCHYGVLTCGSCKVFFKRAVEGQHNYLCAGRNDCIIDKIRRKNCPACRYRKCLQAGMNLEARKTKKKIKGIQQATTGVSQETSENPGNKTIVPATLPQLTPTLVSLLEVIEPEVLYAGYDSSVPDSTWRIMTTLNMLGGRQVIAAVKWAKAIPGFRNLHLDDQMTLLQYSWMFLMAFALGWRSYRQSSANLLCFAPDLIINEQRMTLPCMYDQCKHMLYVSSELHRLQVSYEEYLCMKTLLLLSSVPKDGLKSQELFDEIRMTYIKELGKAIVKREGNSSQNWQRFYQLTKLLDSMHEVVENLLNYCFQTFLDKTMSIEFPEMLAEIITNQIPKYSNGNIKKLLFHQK
Procedure, shortened: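 HEK293 cells were transfected in DMEM with 5% charcoal-stripped FBS, using a CMV-hGR plasmid and a luciferase reporter driven by 2×GRE plus the TK promoter. After overnight incubation, cells were replated and exposed to compound for 24 h, then lysed for luciferase readout.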

Glucocorticoid receptor = biological target: T3, Glucocorticoid receptor (Homo sapiens, UniProt P04150); experiment: Displacement of [3H]-dexamethasone from human glucocorticoid receptor expressed in HEK293 cells; type: cell-based
T3 sequence (P04150 whole entry): T2 sequence (whole entry)

Progesterone receptor = biological target: T4, Progesterone receptor (Homo sapiens, UniProt P06401); experiment: Displacement of [3H]-methyltrienolone from human progesterone receptor expressed in HEK293 cells; type: cell-based; procedure, shortened: as §1
T4 sequence (P06401 whole entry): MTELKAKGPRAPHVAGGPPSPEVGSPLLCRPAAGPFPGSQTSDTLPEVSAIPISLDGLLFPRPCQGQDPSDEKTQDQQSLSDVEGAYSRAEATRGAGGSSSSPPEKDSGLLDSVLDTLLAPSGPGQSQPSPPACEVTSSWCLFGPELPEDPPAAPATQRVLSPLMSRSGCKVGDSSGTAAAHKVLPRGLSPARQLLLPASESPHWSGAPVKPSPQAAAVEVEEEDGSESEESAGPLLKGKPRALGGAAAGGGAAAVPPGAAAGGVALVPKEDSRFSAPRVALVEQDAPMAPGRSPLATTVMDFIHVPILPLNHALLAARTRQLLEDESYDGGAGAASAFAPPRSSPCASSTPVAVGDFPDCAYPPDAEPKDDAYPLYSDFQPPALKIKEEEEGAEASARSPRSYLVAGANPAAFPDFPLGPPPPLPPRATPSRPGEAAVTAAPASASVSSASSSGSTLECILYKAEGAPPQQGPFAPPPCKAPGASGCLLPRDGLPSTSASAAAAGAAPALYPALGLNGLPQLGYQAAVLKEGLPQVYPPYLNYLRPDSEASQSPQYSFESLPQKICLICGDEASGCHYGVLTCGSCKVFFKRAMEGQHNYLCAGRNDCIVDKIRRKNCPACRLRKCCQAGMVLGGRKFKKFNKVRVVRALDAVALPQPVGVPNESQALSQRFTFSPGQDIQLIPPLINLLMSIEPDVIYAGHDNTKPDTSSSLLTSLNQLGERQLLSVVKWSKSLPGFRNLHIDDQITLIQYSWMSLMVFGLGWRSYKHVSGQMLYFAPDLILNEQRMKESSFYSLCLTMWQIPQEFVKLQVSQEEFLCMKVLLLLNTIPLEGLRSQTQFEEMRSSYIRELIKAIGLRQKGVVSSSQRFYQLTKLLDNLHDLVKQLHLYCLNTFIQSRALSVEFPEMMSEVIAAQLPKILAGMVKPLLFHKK

Ki [2]: 0.00029 µM
IC50 [3]: 0.0082 µM
IC50 [4]: 0.00726 µM
Efficacy [7]: 114%
Structure (SMILES): C[C@]12C=CC(=O)C=C1CC[C@@H]1[C@@H]2[C@@H](O)C[C@@]2(C)[C@H]1CC[C@]2(O)C(=O)CO [PREDNISOLONE]
Activity (Rattus norvegicus [1]): Active
ED50 (Rattus norvegicus [5]): 0.31 mg/kg
ED50 (Rattus norvegicus [6]): 7.6 mg/kg

Ki (Glucocorticoid receptor): > 0.1 µM
Structure (SMILES): CNS(=O)(=O)c1cccc(C=C2c3ccccc3CCc3ccccc32)c1

Ki (Glucocorticoid receptor): > 0.1 µM
Structure (SMILES): CCOc1cccc2c1/C(=C(/CC)c1cccc(N(CC)S(C)(=O)=O)c1)c1ccccc1OC2

Ki (Progesterone receptor): 0.561 µM
Structure (SMILES): C[C@@H]1C[C@H]2[C@@H]3CCC4=CC(=O)C=C[C@]4(C)[C@@]3(F)[C@@H](O)C[C@]2(C)[C@@]1(O)C(=O)CO [DEXAMETHASONE]

Ki (Glucocorticoid receptor): > 0.1 µM
Structure (SMILES): CS(=O)(=O)Nc1ccccc1C=C1c2ccccc2CCc2ccccc21

Ki (Glucocorticoid receptor): > 0.1 µM
Structure (SMILES): CS(=O)(=O)Nc1ccc(C=C2c3ccccc3CCc3ccccc32)cc1

Ki (Glucocorticoid receptor): > 0.1 µM
Structure (SMILES): C(=C1c2ccccc2CCc2ccccc21)c1ccccc1

Ki (Glucocorticoid receptor): > 0.1 µM
Structure (SMILES): Nc1cccc(C=C2c3ccccc3CCc3ccccc32)c1
